The values below come from ChEMBL document CHEMBL4732100, “Water-soluble inhibitors of ABCG2 (BCRP) - A fragment-based and computational approach” (Eur J Med Chem, 2021).

Data set [1] in a line: Cytotoxicity against human MCF7/Topo cells assessed as inhibition of cell proliferation at 1 uM measured by crystal violet based microplate reader assay. In short, it runs like this: (§1)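 MCF-7/Topo cells grown in DMEM/High with 2% (v/v) 200 mM L-glutamine and 10% FCS at 37 °C, 5% CO2, kept under 550 nM topotecan. Long-term incubation with inhibitor. Value given as corrected T/C = (T−C0)/(C−C0)·100 from absorbance; cytocidal effect (T−C0)/C0·100 when T<C0. Mean ± SEM of two to three experiments, each in octuplicate.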

The target of data set [2] is ATP-dependent translocase ABCB1 (Homo sapiens, UniProt P08183). In words: Inhibition of ABCB1 in human KB-V1 cells assessed as accumulation of substrate calcein-AM stain measured after 10 mins by fluorometric microplate reader assay. The format is cell-based. The procedure, abridged:
(§2)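 KB-V1 cells (ABCB1-overexpressing KB variant) kept under 330 nM vinblastine. Calcein-AM accumulation read by fluorescence after intracellular cleavage to calcein. Compounds tested up to 100 µM. Inhibition is normalized to 10 µM tariquidar set to 100% (Imax). Mean ± SEM from ≥3 experiments in triplicate.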

A further data set has as its target ABCB1 (Homo sapiens, UniProt P08183). In words: Inhibition of ABCB1 in human KB-V1 cells assessed as accumulation of substrate calcein-AM stain at 10 uM measured after 10 mins by fluorometric microplate reader assay relative to Tariquidar. The class given is cell-based. The note with it: probe calcein-AM, read-out: Imax. The procedure, abridged:
as §2

Data set [3] has as its target T1, ABCG2 (Homo sapiens, UniProt Q9UNQ0).
T1 sequence (Q9UNQ0 whole entry): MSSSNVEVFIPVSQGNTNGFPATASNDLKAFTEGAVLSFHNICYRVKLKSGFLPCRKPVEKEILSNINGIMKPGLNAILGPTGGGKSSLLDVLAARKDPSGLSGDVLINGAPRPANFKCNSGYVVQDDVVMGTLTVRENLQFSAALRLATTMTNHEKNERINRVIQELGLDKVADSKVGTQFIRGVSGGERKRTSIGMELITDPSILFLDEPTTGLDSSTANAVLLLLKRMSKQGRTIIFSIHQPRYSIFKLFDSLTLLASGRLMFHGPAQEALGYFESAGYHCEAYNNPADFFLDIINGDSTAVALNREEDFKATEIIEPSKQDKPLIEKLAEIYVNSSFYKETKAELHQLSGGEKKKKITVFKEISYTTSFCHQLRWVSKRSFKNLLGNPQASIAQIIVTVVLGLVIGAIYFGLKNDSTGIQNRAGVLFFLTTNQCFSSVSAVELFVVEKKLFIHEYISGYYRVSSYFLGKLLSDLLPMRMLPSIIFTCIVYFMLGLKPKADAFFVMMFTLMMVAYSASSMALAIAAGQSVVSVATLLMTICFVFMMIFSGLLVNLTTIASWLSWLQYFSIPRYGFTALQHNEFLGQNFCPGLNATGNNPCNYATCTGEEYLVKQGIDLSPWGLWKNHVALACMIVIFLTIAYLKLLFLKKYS
Nature of the data set: Inhibition of human ABCG2 in human MCF7/Topo cells assessed as accumulation of substrate Hoechst […] stain at 10 uM measured after 2 hrs by fluorometric microplate reader assay relative to FTC. The format is cell-based. The settings on record: read-out: Imax.

A short description of data set [4]: Thermodynamic solubility of compound in PBS at pH 7.4 […] by shake-flask method. The class given is physicochemical. The settings on record: buffer.
Another data set concerns MDCK-MRP1. In words: Inhibition of human ABCC1 expressed in MDCK-MRP1 cells assessed as accumulation of substrate calcein-AM stain at 30 uM measured after 1 hr by fluorometric microplate reader assay relative to Reversan. The note with it: Canis lupus familiaris. The class given is cell-based. In short, it runs like this:
(§3)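 MDCK.2 cells transfected with human ABCC1 (MDCK.2-MRP1), trypsinized with 2X trypsin/EDTA for 30 min. Calcein-AM accumulation measured fluorometrically. Compounds tested up to 100 µM. Inhibition is normalized to 30 µM reversan set to 100% (Imax). Mean ± SEM from ≥3 experiments in triplicate.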

A short description of data set [5]: Kinetic solubility of compound in PBS at pH 7.4 measured after 2 hrs by turbidimetric measurement. The settings on record: read-out: Kinetic_solubility.
Data set [6] concerns the target T2, Broad substrate specificity ATP-binding cassette transporter ABCG2 (Homo sapiens, UniProt Q9UNQ0).
T2 sequence (Q9UNQ0 whole entry): T1 sequence (Q9UNQ0 whole entry)
In words: Inhibition of human ABCG2 in human MCF7/Topo cells assessed as accumulation of substrate Hoechst […] stain measured after 2 hrs by fluorometric microplate reader assay. The class given is cell-based. The note with it: read-out: IC50.

Data set [7] can be described thus: Inhibition of human ABCC1 expressed in MDCK-MRP1 cells assessed as accumulation of substrate calcein-AM stain measured after 1 hr by fluorometric microplate reader assay. The class given is cell-based, Canis lupus familiaris. In short, it runs like this:
as §3

A short description of data set [8]: Stability of compound in human plasma at 200 uM measured up to 24 hrs by HPLC-MS analysis. The class given is ADME, cell-free. In short, it runs like this: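 Compound from 10 mM DMSO stock incubated in human CPD plasma at 37 °C for up to 24 h. Samples filtered (0.2 µm). Analyzed by RP-HPLC on a C8 column with acetonitrile/0.05% aq TFA gradient 20:80→95:5 over 12 min and UV detection at 220 nm. HPLC-MS run at 0 h and 24 h.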

For data set [9], the target named is T1, ABCG2. Nature of the data set: Substrate activity at ABCG2 in human MCF7/Topo cells assessed as increase in ATPase activity measured after 1 hr by colorimetric assay relative to sulfasalazine. The settings on record: read-out: Imax. The class given is cell-based. The procedure, abridged:
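Membranes prepared from MCF-7/Topo cells: homogenized in TMEP buffer pH 7 with protease inhibitors, 500 g spin, then 100,000 g for 1 h. Released inorganic phosphate read by molybdenum blue reaction. Basal activity set to 0% and 30 µM sulfasalazine to 100%. Concentration-response data; mean ± SEM of ≥3 experiments in triplicate.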

Data set [10] in a line: Cytotoxicity against human MCF7/Topo cells assessed as inhibition of cell proliferation at 10 uM measured by crystal violet based microplate reader assay. In short, it runs like this: as §1

Converted amounts (≈) assume the structure as drawn. Where only a bound is given, the exact number is not on record here.

Sequence of ATP-dependent translocase ABCB1 (P08183 whole entry): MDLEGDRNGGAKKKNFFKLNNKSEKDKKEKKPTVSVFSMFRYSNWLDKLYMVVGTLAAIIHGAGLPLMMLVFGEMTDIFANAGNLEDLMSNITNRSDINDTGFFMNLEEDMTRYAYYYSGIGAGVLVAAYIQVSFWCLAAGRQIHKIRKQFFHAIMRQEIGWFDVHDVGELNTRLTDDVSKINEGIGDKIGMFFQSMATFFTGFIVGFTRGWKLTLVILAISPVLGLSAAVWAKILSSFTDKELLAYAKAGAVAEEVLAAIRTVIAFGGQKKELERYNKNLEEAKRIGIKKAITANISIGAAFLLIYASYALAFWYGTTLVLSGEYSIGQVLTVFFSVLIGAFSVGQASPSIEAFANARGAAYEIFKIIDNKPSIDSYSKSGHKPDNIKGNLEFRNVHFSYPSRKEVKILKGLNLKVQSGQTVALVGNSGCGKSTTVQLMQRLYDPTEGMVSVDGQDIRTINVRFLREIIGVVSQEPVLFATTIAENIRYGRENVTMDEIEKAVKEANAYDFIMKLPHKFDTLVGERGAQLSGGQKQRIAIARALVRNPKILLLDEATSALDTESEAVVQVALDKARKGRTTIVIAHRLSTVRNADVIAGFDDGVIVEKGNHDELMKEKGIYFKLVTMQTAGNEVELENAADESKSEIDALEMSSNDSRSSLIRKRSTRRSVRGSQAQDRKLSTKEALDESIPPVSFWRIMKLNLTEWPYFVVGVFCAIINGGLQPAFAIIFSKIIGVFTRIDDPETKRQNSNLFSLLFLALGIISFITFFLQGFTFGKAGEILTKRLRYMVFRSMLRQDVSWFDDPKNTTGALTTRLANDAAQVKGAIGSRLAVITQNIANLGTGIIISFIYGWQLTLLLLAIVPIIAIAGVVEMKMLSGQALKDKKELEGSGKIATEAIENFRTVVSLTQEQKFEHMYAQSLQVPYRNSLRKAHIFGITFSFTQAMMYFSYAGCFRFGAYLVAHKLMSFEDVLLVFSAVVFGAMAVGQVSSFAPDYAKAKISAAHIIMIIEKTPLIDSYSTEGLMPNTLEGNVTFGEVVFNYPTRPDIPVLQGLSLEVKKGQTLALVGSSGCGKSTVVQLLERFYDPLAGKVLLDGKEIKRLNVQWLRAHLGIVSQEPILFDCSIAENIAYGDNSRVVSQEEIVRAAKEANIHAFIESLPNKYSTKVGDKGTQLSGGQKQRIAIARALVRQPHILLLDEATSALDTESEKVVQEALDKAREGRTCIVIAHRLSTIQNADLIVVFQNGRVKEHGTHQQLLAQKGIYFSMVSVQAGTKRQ
Sequence of ABCB1 (P08183 whole entry): as above

As to `CCC(=O)c1ccc(-c2cn(CCN3CCOCC3)nn2)cc1NC(=O)c1cc(=O)c2ccccc2o1`, the Activity entry in data set [1] is on record as “Non-Toxic”. For the same compound, the results for the IC50 in data set [2] (read-out: IC50), in [6] and in data set [7] (read-out: IC50) were 1340 nM, 312 nM and 2080 nM, respectively. Besides, the Emax at 10 min, 10 µM on ABCB1 is 92%. Besides, the Emax at 2 h, 10 µM on ABCG2 [3] amounted to 95%. The compound further had a Therm_solubility in [4] of 0.999 µM. Moreover, the Imax with MDCK-MRP1 is 66%. In addition, the solubility kinetic at 2 h in data set [5] turned out to be 10 µM (≈ 5.02 µg/mL).

As for `CCC(=O)c1ccc(-c2cn(-c3ccc(CCN4CCc5cc(OC)c(OC)cc5C4)cc3)nn2)cc1NC(=O)c1cccc(OC)n1`, the Activity entry in data set [1] was “Non-Toxic”. For the same compound, the IC50 result is “Not Active” in [2] (kb-v1), 322 nM in data set [6] and “Not Active” in data set [7]. Besides, at ABCG2 [3], the Emax at 2 h, 10 µM is 92%. The compound also showed a Therm_solubility in data set [4] of under 0.1 µM. Further, in data set [5], the solubility kinetic at 2 h is 7 µM (≈ 4.53 µg/mL).

Regarding `Cc1ccc(-c2cn(CCN3CCCC3)nn2)c(NC(=O)c2cc(=O)c3ccccc3o2)c1`, the Stabilty entry in data set [8] was “Stable”. In addition, the Emax at 1 h at ABCG2 [9] came out at 29%. The 50% inhibitory concentration (IC50) entry is “Not Active” in [2] (kb-v1), 109 nM in data set [6] and “Not Active” in data set [7]. The Emax at 2 h, 10 µM on ABCG2 [3] turned out to be 103%. Further, the Therm_solubility in data set [4] came to 1.228 µM. The solubility kinetic at 2 h in [5] worked out at 7 µM (≈ 3.1 µg/mL).

`Cc1ccc(-c2cn(CCN3CCOCC3)nn2)c(NC(=O)c2cc(=O)c3ccccc3o2)c1`: the Emax at 1 h on ABCG2 [9] was 46%. For the same compound, the IC50 in [2] (read-out: IC50) was over 1600 nM; in data set [6] it was 188 nM; in data set [7] (read-out: IC50), over 1470 nM. The Emax at 10 min, 10 µM on ABCB1 was over 13%. In data set [10], the Activity result is given as “Non-Toxic”. The Emax at 2 h, 10 µM on ABCG2 [3] was 108%. Also, in [4], the Therm_solubility is 1.144 µM. Besides, the Imax in the data set on MDCK-MRP1 was over 22%. Besides, the solubility kinetic at 2 h in data set [5] worked out at 10 µM (≈ 4.6 µg/mL).
